According to PubChem BioAssay:
Calls of active or inactive are those of the source.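 Rule for the calls, unless noted: active = inhibition at or above 50% relative to wild type and mutant plate controls; inactive = inhibition below 50%.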

Tests used:
[1] = inhibitors of TNFa-induced NFkB p65 translocation, primary screen, imaging, HUVEC, MLSMR starter and 10KST1 sets (AID 438;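 active = inhibition above 20% together with a positive visual image hit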;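 note: compound added about 3h40 before a 20 min TNFalpha stimulation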;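 for inhibition: signal is the nuclear over cytoplasmic p65 intensity ratio per well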); conditions: HUVEC TNFa-induced p65 nuclear translocation; cell count: measured here: nuclei count (cytotoxicity indicator), at 2.08 µM; inhibition: at 2 µM, stronger effect = higher value, 0% TNFa-plus-vehicle, 100% no-TNFa wells
[2] = endothelial E-selectin expression blockers – imaging, HUVEC, immunofluorescence, MLSMR starter and 10KST1 sets, primary screen (AID 487;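 active = visually confirmed hit in the image check and inhibition above 20%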;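 for inhibition: signal is fraction of cell area covered by stained E-selectin grains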;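 for nuclei count: 100% = median nuclei count of all wells on the same plate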); conditions: HUVEC TNFalpha-induced E-selectin immunofluorescence imaging, at 2 µM; inhibition: stronger effect = higher value; nuclei count: measured here: cell number, toxicity
[3] = Primary imaging screen for DUSP6 inhibitors that restore phospho-Erk in transfected HeLa cells, chemical complementation (AID 609;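 active = compounds giving at least 50% inhibition in the cell-based MKP-3 phosphatase rescue imaging test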;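 for inhibition: phospho-Erk level distribution per well compared with pooled transfected vehicle control wells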); conditions: HeLa MKP-3 transfected, phospho-Erk imaging KS statistic, at 10 µM, cells stimulated with TPA for 15 min
[4] = target: Dual specificity protein phosphatase 6 (Homo sapiens) (UniProt Q16828); test: as above; conditions: HeLa MKP-3 transfected, phospho-Erk imaging KS statistic; at 10 µM; stronger effect = higher value; cells stimulated with TPA for 15 min
Chain of Dual specificity protein phosphatase 6 (Homo sapiens) (Q16828 whole entry, looked up): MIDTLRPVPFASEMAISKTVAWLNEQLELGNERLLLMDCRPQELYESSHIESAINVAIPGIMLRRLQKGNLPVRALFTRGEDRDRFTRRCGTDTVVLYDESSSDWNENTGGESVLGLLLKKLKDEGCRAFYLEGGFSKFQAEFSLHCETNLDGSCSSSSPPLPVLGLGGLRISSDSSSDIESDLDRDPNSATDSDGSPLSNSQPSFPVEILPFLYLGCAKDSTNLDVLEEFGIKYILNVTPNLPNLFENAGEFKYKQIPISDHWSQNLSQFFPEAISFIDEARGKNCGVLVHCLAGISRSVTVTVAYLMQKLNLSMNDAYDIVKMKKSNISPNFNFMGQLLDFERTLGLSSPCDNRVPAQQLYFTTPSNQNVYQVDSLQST

[5] = target: Voltage-gated potassium channel subunit beta-2 (Rattus norvegicus) (UniProt P62483); test: inhibitors of rat Kvbeta2 reductase activity – biochemical, NADPH fluorescence, primary screen (AID 622;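 active = fluorescence slope higher than the sample average by over 3 SD, cut at about -0.22 in these data, passing the limit was not always enough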;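 note: slope of raw intensity against log time taken from 70 to 1610 s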); conditions: recombinant KvBeta, 4-cyanobenzaldehyde reduction, at 10 µM, stronger effect = higher value
Chain of Voltage-gated potassium channel subunit beta-2 (Rattus norvegicus) (P62483 whole entry, looked up): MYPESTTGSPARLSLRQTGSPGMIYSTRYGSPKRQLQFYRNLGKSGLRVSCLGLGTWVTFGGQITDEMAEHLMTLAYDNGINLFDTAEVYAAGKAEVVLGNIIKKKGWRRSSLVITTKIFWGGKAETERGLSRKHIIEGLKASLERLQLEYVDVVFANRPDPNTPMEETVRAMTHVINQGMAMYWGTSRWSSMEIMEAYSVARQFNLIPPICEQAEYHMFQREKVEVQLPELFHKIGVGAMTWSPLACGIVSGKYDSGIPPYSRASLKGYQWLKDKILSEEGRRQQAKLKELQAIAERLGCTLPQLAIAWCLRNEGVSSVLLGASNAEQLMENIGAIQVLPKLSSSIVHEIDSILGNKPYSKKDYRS

[6] = target: Voltage-gated potassium channel subunit beta-2 (Rattus norvegicus) (UniProt P62483); test: enhancers of rat Kvbeta2 NADPH turnover – biochemical, NADPH fluorescence, primary screen (AID 623;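 active = NADPH fluorescence slope more negative than the mean of all samples by about 3 SD, 99.7% confidence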;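 note: fluorescence intensity change per second fitted from 20 to 320 s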); conditions: Recombinant KvBeta, NADPH fluorescence decrease slope, 10 min; at 10 µM; stronger effect = lower value
[7] = target: Muscarinic acetylcholine receptor M4 (Homo sapiens) (UniProt P08173); test: M4-linked GIRK flux change, two-sided – cell-based, HEK293 M4/GIRK, thallium flux, BTC-AM, M4 allosteric agonist project, primary screen (AID 625;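 active = fluorescence slope after compound addition differing from the mean of all tested samples at 99.7% confidence, mostly higher but some lower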;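 note: thallium influx through GIRK channels coupled to M4 in HEK293 cells with BTC-AM dye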); conditions: at 10 µM, actives lie on both sides
Chain of Muscarinic acetylcholine receptor M4 (Homo sapiens) (P08173 whole entry, looked up): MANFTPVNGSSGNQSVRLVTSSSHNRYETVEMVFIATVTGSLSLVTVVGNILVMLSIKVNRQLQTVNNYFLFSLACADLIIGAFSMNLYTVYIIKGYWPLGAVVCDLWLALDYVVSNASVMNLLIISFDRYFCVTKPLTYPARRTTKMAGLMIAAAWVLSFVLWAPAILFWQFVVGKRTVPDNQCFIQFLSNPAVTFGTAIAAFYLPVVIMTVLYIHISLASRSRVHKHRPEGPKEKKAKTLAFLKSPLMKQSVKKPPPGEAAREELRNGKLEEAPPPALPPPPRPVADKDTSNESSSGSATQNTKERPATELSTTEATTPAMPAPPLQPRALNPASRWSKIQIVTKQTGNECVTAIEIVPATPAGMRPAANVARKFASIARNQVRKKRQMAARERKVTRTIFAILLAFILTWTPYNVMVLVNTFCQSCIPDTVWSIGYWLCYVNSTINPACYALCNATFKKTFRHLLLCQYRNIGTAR
Procedure, shortened: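 assay system = HEK293 cells with M4 receptor and GIRK channels | medium = pH 7.3 thallium assay buffer | doses = 10 µM final, single point | timing = cells overnight at 37 °C, BTC-AM loading 1 h, reads 2 min total | signal = BTC-AM fluorescence, 1 Hz kinetic reads | read-out = post-addition slope, 15–24 s, of baseline-normalized fluorescence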

[8] = inhibitors of larval lipid processing in zebrafish, primary screen, whole organism, PED6 fluorescence, gall bladder and intestine (AID 686;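 active = a full or partial loss of lipid-probe fluorescence in the fish gall bladder, intestine or both, judged by eye; inactive = no fluorescence loss, or compound toxic to the fish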;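 note: larvae 5 to 7 days old with five fish per well; signal comes from phospholipase A2 cleavage of quenched PED6 carried via bile; overnight exposure to compound and PED6 before scoring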); conditions: Zebrafish larvae PED6 lipid processing, fluorescence scoring; screened at 20 µM (by protocol)
Procedure, shortened: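 Also added: quenched phospholipase substrate PED6, 100 nM final, ingested by larvae; System: zebrafish larvae, 5-7 d; Quantity: 5 larvae per well; Compound: 20 µM single dose; Schedule: overnight compound and PED6 incubation; Read-out: visual per-well fluorescence inhibition score; Measured by: By-eye fluorescence microscopy; Medium: E3.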

[9] = loss of swimming-algae plug formation – whole organism, Chlamydomonas reinhardtii, WT vs cilia-less mutant, absorbance, 96-well, primary screen (AID 463189); conditions: Chlamydomonas reinhardtii gravitaxis, OD600 absorbance, 2 days; at 10 µM; stronger effect = higher value;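 note: 0% = wild type cc124 cells in DMSO and 100% = ciliumless bld1 mutant cells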
[10] = measured here: cell density z-score
[11] = measured here: nuclear c-Myc green intensity z-score
[12] = measured here: nuclear pErk red intensity z-score, stronger effect = higher value

SMILES | cell count [1] | inhibition [1] | inhibition [2] | nuclei count [2] | z-score [3, 10] | z-score [3, 11] | z-score [3, 12] | inhibition [4] | fluorescence slope [5] | NADPH fluorescence slope [6] | fluorescence slope [7] | outcome [8] | inhibition [9]
CCCC(CCC(=O)Nc1ccc(C(=O)OC)cc1)C(=O)O (stereo not drawn) | 402 | -5.3% (inactive) | -85.5% (inactive) | 145% | 0.89 | -1.82 | 0.0137 | 26.5% (inactive) | -0.445 (inactive) | -8.7e-05 (inactive) | 0.00528 (inactive) | inactive | -1.65% (inactive)
CN(C)CCCn1c(NC(=O)C2CCCCC2)nc2ccccc21 | 672 | 9.7% (inactive) | -32.4% (inactive) | 112% | 0.036 | -0.199 | -1.54 | -3.95% (inactive) | -0.437 (inactive) | -3.5e-05 (inactive) | 0.00538 (inactive) | inactive | -0.148% (inactive)
Cn1ncc(N=Cc2c(O)ccc3ccccc23)c1C(=O)N1CCOCC1 | 713 | -2.5% (inactive) | -43.6% (inactive) | 175% | 0.977 | 0.19 | 0.26 | 3.97% (inactive) | -0.482 (inactive) | -9.8e-05 (inactive) | 0.00513 (inactive) | inactive | 11.5% (inactive)
CCOc1ccc(C2C=C(c3ccccc3)Nc3ncnn32)cc1 (stereo not drawn) | 531 | -1.1% (inactive) | 58.8% (inactive) | 151% | -0.603 | 0.992 | -0.889 | 11.9% (inactive) | -0.0438 (inactive) | -6.4e-06 (inactive) | 0.00687 (inactive) | inactive | 22.6% (inactive)
Cc1nnc(N2CCOCC2)c2ccccc12 | 590 | -0.6% (inactive) | -63.6% (inactive) | 148% | 0.561 | 0.102 | -1.27 | 1.63% (inactive) | -0.472 (inactive) | -0.000134 (inactive) | 0.00562 (inactive) | inactive | 14.9% (inactive)
CCc1nc(N2CCOCC2)c(C#N)c2c1CCCC2 | 397 | -6.2% (inactive) | -105% (inactive) | 121% | 0.0216 | 0.691 | -0.389 | 9.42% (inactive) | -0.482 (inactive) | -6.5e-05 (inactive) | 0.00431 (inactive) | inactive | 29.5% (inactive)
CCCCSc1nnc2n(CCc3ccccc3)c(=O)c3c4c(sc3n12)COC(C)(C)C4 | 533 | -4.4% (inactive) | -25.9% (inactive) | 170% | 1.42 | -1.24 | 0.334 | 11.9% (inactive) | -0.334 (inactive) | -6.5e-06 (inactive) | 0.00807 (inactive) | inactive | 129% (active)
CCOC(=O)C1CCN(c2ncnc3c2cnn3-c2ccc(Cl)cc2)CC1 | 621 | -13.7% (inactive) | -82.8% (inactive) | 158% | 1.18 | -0.0217 | -0.611 | 27.4% (inactive) | -0.442 (inactive) | -1.8e-05 (inactive) | 0.00741 (inactive) | inactive | -0.354% (inactive)
CCCNc1ncnc2c1cnn2-c1ccc(OC)cc1 | 631 | -12.5% (inactive) | -39.6% (inactive) | 185% | -1.64 | -0.363 | 0.771 | 1.42% (inactive) | -0.37 (inactive) | -4.9e-05 (inactive) | 0.00652 (inactive) | inactive | -16% (inactive)
CCOc1ccc2nc(NC(NC(=O)CC)(C(=O)OC)C(F)(F)F)sc2c1 (stereo not drawn) | 362 | -7% (inactive) | -214% (inactive) | 195% | -0.714 | 0.587 | 0.266 | 3.42% (inactive) | -0.424 (inactive) | -8.8e-05 (inactive) | 0.00487 (inactive) | inactive | -2.07% (inactive)
Cc1ccc2cc(CNC(C)C)c(=O)[nH]c2c1 | 529 | -8.4% (inactive) | 12.9% (inactive) | 99.8% | 2.86 | -1.18 | -1.89 | 37.7% (inactive) | -0.49 (inactive) | -2.7e-05 (inactive) | 0.00672 (inactive) | inactive | -6.41% (inactive)
CN(C)C(=O)COn1c(SCC(=O)N(C)C)nc2ccccc2c1=O | 739 | 2% (inactive) | -47.5% (inactive) | 191% | -0.833 | -0.176 | 1.1 | 0.671% (inactive) | -0.428 (inactive) | -3.4e-05 (inactive) | 0.00719 (inactive) | inactive | 0.936% (inactive)
COC(=O)C(NC(=O)c1ccco1)(Nc1nc(C)cs1)C(F)(F)F (stereo not drawn) | 365 | -1.1% (inactive) | -89.2% (inactive) | 178% | -0.487 | 0.248 | 1.38 | -6.59% (inactive) | -0.459 (inactive) | -9.6e-05 (inactive) | 0.00502 (inactive) | inactive | 14.1% (inactive)
O=C(c1ccc2c3c(cccc13)C(=O)N(O)C2=O)N1CCCCC1 | 583 | -6.7% (inactive) | 65.6% (active) | 92.9% | 1.73 | -0.867 | -1.15 | 35.1% (inactive) | -0.426 (inactive) | -3.2e-05 (inactive) | 0.00526 (inactive) | inactive | 35.8% (inactive)
CSc1nc(N)nc(SCC(=O)C23CC4CC(CC(C4)C2)C3)c1C#N | 491 | 2.8% (inactive) | -70.2% (inactive) | 94.4% | -0.797 | 0.314 | -0.79 | 15.9% (inactive) | -0.334 (inactive) | -1.7e-05 (inactive) | 0.00876 (inactive) | inactive | 35.9% (inactive)
CCCCCOC(=O)Cc1c(C)nc(-c2ccccc2)[nH]c1=O | 373 | -0.5% (inactive) | -157% (inactive) | 157% | 1.82 | -0.595 | -0.463 | 30.7% (inactive) | -0.474 (inactive) | -7.9e-05 (inactive) | 0.00469 (inactive) | inactive | 32% (inactive)
CCOC(=O)CSc1nnc2n(Cc3ccccc3)c(=O)c3c4c(sc3n12)CCC4 | 364 | 0.8% (inactive) | 49.8% (inactive) | 168% | -0.465 | -0.253 | 1.89 | 13.4% (inactive) | -0.428 (inactive) | -0.000132 (inactive) | 0.00471 (inactive) | active; weak signal in gallbladder and intestine | 0.799% (inactive)
COC(=O)c1[nH]c2ccc(Cl)cc2c1NC(=O)C1CC1 | 489 | -0.3% (inactive) | -43.6% (inactive) | 120% | -0.422 | -0.0225 | -0.572 | -4.59% (inactive) | -0.451 (inactive) | -5.4e-05 (inactive) | 0.00568 (inactive) | inactive | -10.7% (inactive)
c1ccc2c(c1)[nH]c1c(N3CCSCC3)ncnc12 | 567 | -4.6% (inactive) | -117% (inactive) | 193% | 0.216 | -0.97 | -0.889 | -4.59% (inactive) | -0.358 (inactive) | -3.7e-06 (inactive) | 0.00494 (inactive) | inactive | 14.6% (inactive)
COc1ccccc1C1/C(=C(/O)c2ccc(OC(C)C)cc2)C(=O)C(=O)N1c1cc(C)on1 (stereo not drawn) | 437 | -8.5% (inactive) | -118% (inactive) | 148% | 1.18 | -0.452 | -0.964 | 9.37% (inactive) | -0.438 (inactive) | -0.000335 (active) | 0.006 (inactive) | inactive | -0.61% (inactive)
Nc1nnnn1N=C1CCCCC1 | 662 | -3.4% (inactive) | -120% (inactive) | 170% | 0.907 | -0.604 | -0.484 | -2.29% (inactive) | -0.493 (inactive) | -3.7e-05 (inactive) | 0.00643 (inactive) | inactive | 2.87% (inactive)
